Test results: ChEMBL document CHEMBL1143821, “Fatty acyl benzamido antibacterials based on inhibition of DnaK-catalyzed protein folding” (J Biol Chem, 2007)
In brackets after ≈: the same amount, converted by molar mass. Activity calls are given as the source filed them. The calls are words filed in the database; no cut-off is given here.

Legend:
[1] = Inhibition of Escherichia coli MC4100 DnaK assessed as effect on luciferase refolding
Summary of the method: (§1)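 Firefly luciferase was denatured 1 h at 10 °C in 6.0 M guanidinium chloride with 5 mM DTT, Tris pH 7.4, at 2.08 μM. It was diluted to 10.4 nM into MOPS pH 7.8 buffer with 1 mM ATP, 5 mM MgCl2, 436 nM DnaK, 160 nM DnaJ and 436 nM GrpE, preincubated 10 min with compound, at 10 °C and 30 °C. Activity was read by luminescence after 1 h. IC50 from a one-site competition fit.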

[2] = Toxicity against human erythrocytes assessed as hemolytic activity; format: cell-based, Erythrocyte
Summary of the method: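 Human erythrocytes were washed in Tris-buffered saline pH 7.4. Cells at 2.5×10^8 cells/ml were exposed to 3.1–50 μg/ml compound for 30 min at 42 °C with gentle shaking, chilled, and centrifuged. Hemoglobin in the supernatant was read at 550 nm after 10-fold dilution in 0.5% NH4OH. Saponin 100 mg/liter = 100%, phosphate buffer = 0%. EC50 from dose-response curves.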

Escherichia coli [3] = experiment: Antimicrobial activity against Escherichia coli MC4100 at 42 degC; format: functional
Summary of the method: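 Liquid growth inhibition in Mueller-Hinton medium, run in triplicate. Compound was dissolved in ethanol/10 mM potassium phosphate pH 7.8, and its concentration was set by absorbance at 236 nm. Varying concentrations were added to mid-log E. coli MC4100 and incubated 24 h at 42 °C, then plated at 37 °C overnight for CFU. MIC = concentration giving 99.9% growth inhibition (NCCLS).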

Escherichia coli [4] = experiment: Increase in transcriptional activity of heat shock inducible pGroESL promoter of sigma32 gene in Escherichia coli MC4100 at 200 uM assessed as beta galactosidase activity after 12 hrs at 42 degC; format: functional
Escherichia coli [5] = experiment: Effect on membrane permeability of Escherichia coli MC4100 assessed as beta lactamase activity in medium at 25 degC; format: functional
Summary of the method: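 Cells were grown with 200 μM compound for 24 h. β-Lactamase activity released to the medium was compared with total activity.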

Escherichia coli [6] = experiment: Increase in transcriptional activity of heat shock inducible rpoDPhs promoter of sigma32 gene in Escherichia coli MC4100 at 200 uM assessed as beta galactosidase activity after 12 hrs at 42 degC; format: functional
[7] = Inhibition of secondary amide peptide bond cis/trans isomerase activity of Escherichia coli MC4100 DnaK assessed as RNase T1P39A refolding assay
Escherichia coli [8] = experiment: Increase in transcriptional activity of heat shock inducible PhtrL-lacZ promoter of sigma32 gene in Escherichia coli MC4100 at 200 uM assessed as beta galactosidase activity after 12 hrs at 42 degC; format: functional, organism-based
Escherichia coli [9] = experiment: Antimicrobial activity against Escherichia coli MC4100 delta-tig at 30 degC; format: functional
[10] = Displacement of sigma32 derived peptide from Escherichia coli MC4100 DnaK
Escherichia coli [11] = experiment: Antimicrobial activity against Escherichia coli MC4100 at 30 degC; format: functional
Escherichia coli [12] = experiment: Inhibition of ATPase activity of Escherichia coli MC4100 DnaK at 150 uM
Summary of the method: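 Steady-state ATPase assay. 1 µM DnaK preincubated with 150 µM inhibitor for 10 min at 30 °C. Reaction started with 330 µM ATP and followed for at least 10 min.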

Escherichia coli [13] = experiment: Activation of Escherichia coli MC4100 RNA polymerase at 200 uM by transcription assay
Summary of the method: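 In vitro transcription of small circular single-strand DNA universal templates by purified E. coli RNA polymerase core enzyme, run per the kit manufacturer's protocol.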

Escherichia coli [14] = experiment: Antimicrobial activity against Escherichia coli MC4100 up to 1.4 mg/ml at 37 degC; format: functional, organism-based
Escherichia coli [15] = experiment: Binding affinity to DnaK in Escherichia coli MC4100 at 0.7 mM by pull-down assay
Summary of the method: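 MC4100 grown overnight in LB at 42 °C and lysed by sonication. Lysate incubated 1 h at room temperature with 0.7 mM biotinylated inhibitor in buffer C (20 mM Tris/HCl pH 7.5, 50 mM KCl, 1 mM MgCl2). BSA-blocked streptavidin beads then added for a further 1 h. Beads washed twice; bound protein eluted with 1.92 mM (final) non-biotinylated parent inhibitor. Read by SDS-PAGE and anti-DnaK immunoblot.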

Escherichia coli [16] = experiment: Inhibition of IPTG-induced thermotolerance in heat shocked Escherichia coli MC4100 expressing delta-DnaK at 1.35 mM; format: functional, organism-based
Summary of the method: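 E. coli MC4100 ΔdnaK pTrc99A-DnaK was grown at 30 °C in Terrific Broth and induced 1 h with 0–1.0 mM IPTG. Cells were heat-shocked 210 s at 57 °C with 1.35 mM compound added just before, then iced 2 min. Serial dilutions were spotted on LB with marker and IPTG and grown 12 h at 30 °C. DnaK levels were checked by immunoblot.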

Escherichia coli [17] = experiment: Increase in transcriptional activity of heat shock inducible PhtrP-lacZ promoter of sigma32 gene in Escherichia coli MC4100 at 200 uM assessed as beta galactosidase activity after 12 hrs at 42 degC; format: functional, organism-based
Escherichia coli [18] = experiment: Increase heat shock-induced protein aggregation in wild type Escherichia coli MC4100; format: functional, organism-based
Summary of the method: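 Wild-type MC4100 was grown at 30 °C to mid-exponential phase, exposed 15 min to compound (0.13 or 0.066 mg/ml), heat-shocked 30 min at 45 °C, then recovered 3 h at 30 °C. The Nonidet P-40-insoluble aggregated protein fraction was isolated by lysozyme/sonication lysis and differential centrifugation, then run on 12.5% SDS-PAGE with Coomassie stain, equal cell numbers per lane. ΔdnaK cells were the reference.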

Escherichia coli [19] = experiment: Inhibition of Escherichia coli MC4100 DnaK-reduced carboxymethylated lactalbumin complex up to 500 uM
[20] = Inhibition of secondary amide peptide bond cis/trans isomerase activity of Escherichia coli MC4100 DnaK/DnaJ/GrpE assessed as luciferase refolding; summary of the method: as §1
Escherichia coli [21] = experiment: Induction of heat shock response in Escherichia coli MC4100 at 30 degC; format: functional, organism-based
Escherichia coli [22] = experiment: Inhibition of Escherichia coli MC4100 DnaK-reduced carboxymethylated lactalbumin complex at >25 uM

| IC50 [1] | MIC (Escherichia coli [3]) | SMILES | EC50 [2] | further results |
| --- | --- | --- | --- | --- |
| 6.1 µg/mL (≈ 12.9 µM) | 1200 µg/mL (≈ 2530 µM) | CCCCCCCCCCCCCC(=O)NCc1ccc(C(=O)N[C@H](C(N)=O)[C@@H](C)CC)cc1 | 100 µg/mL (≈ 211 µM) |  |
| > 400 µg/mL | 1000 µg/mL (≈ 2760 µM) | CCCCCC(=O)NCc1ccc(C(=O)N[C@H](C(=O)O)[C@@H](C)CC)cc1 | > 1500 µg/mL | Activity (Escherichia coli [4]): inactive; Activity (Escherichia coli [5]): 3.68%; Activity (Escherichia coli [6]): inactive |
| 2.3 µg/mL (≈ 4.33 µM) | 3100 µg/mL (≈ 5840 µM) | CCCCCCCCCCCCCCCCCC(=O)NCc1ccc(C(=O)N[C@H](C(=O)O)[C@@H](C)CC)cc1 | 30 µg/mL (≈ 56.5 µM) |  |
| 4.6 µg/mL (≈ 9.67 µM) | 100 µg/mL (≈ 210 µM) | CCCCCCCCCCCCCC(=O)NCc1ccc(C(=O)N[C@@H](CC(N)=O)C(=O)O)cc1 | > 10 µg/mL |  |
| 0.75 µg/mL (≈ 1.59 µM) | 630 µg/mL (≈ 1330 µM) | CCCC/C=C\CCCCCCCC(=O)NCc1ccc(C(=O)N[C@H](C(=O)O)[C@@H](C)CC)cc1 | 350 µg/mL (≈ 740 µM) |  |
| 4.9 µg/mL (≈ 10.3 µM) | 380 µg/mL (≈ 801 µM) | CCCCCCCCCCCCCC(=O)NCc1ccc(C(=O)N[C@H](C(=O)O)[C@@H](C)CC)cc1 | 66 µg/mL (≈ 139 µM) | IC50 [7]: 2700 nM; Activity (Escherichia coli [8]): inactive; MIC (Escherichia coli [9]): 860 µg/mL (≈ 1810 µM); IC50 [10]: 29100 nM; Kd [10]: 2600 nM; MIC (Escherichia coli [11]): ≥ 5000 µg/mL; Fold change (Escherichia coli [4]): 2; Activity (Escherichia coli [12]): inactive; Activity (Escherichia coli [13]): inactive; Activity (Escherichia coli [14]): inactive; Activity (Escherichia coli [15]): Active; Activity (Escherichia coli [16]): Active; Activity (Escherichia coli [17]): inactive; Activity (Escherichia coli [18]): Active; Activity (Escherichia coli [5]): 0.89%; Activity (Escherichia coli [19]): inactive; IC50 [20]: 9500 nM; Fold change (Escherichia coli [6]): 2; Activity (Escherichia coli [21]): inactive |
| 1.1 µg/mL (≈ 2.39 µM) | > 60 µg/mL | CCCCCCCCCCCCCC(=O)Nc1ccc(C(=O)N[C@H](C(=O)O)[C@@H](C)CC)cc1 | > 10 µg/mL |  |
|  | 14 µg/mL (≈ 40.1 µM) | CC1(C)S[C@@H]2[C@H](NC(=O)[C@H](N)c3ccccc3)C(=O)N2[C@H]1C(=O)O [AMPICILLIN] |  |  |
| 40.4 µg/mL (≈ 96.5 µM) | 490 µg/mL (≈ 1170 µM) | CCCCCCCCCC(=O)NCc1ccc(C(=O)N[C@H](C(=O)O)[C@@H](C)CC)cc1 | > 1000 µg/mL |  |
| 35.9 µg/mL (≈ 99.6 µM) | 280 µg/mL (≈ 777 µM) | CC/C=C/CC(=O)NCc1ccc(C(=O)N[C@H](C(=O)O)[C@@H](C)CC)cc1 | > 1500 µg/mL |  |
| 3.6 µg/mL (≈ 7.19 µM) | 1300 µg/mL (≈ 2600 µM) | CCCCCC/C=C\CCCCCCCC(=O)NCc1ccc(C(=O)N[C@H](C(=O)O)[C@@H](C)CC)cc1 | 250 µg/mL (≈ 499 µM) |  |
| 2.6 µg/mL (≈ 5.32 µM) | 640 µg/mL (≈ 1310 µM) | CCCCCCCCCCCCCC(=O)NCCc1ccc(C(=O)N[C@H](C(=O)O)[C@@H](C)CC)cc1 | 35 µg/mL (≈ 71.6 µM) |  |
| 7 µg/mL (≈ 14.7 µM) | > 2000 µg/mL | CCCCCCCCCCCCCC(=O)NCc1cccc(C(=O)N[C@H](C(=O)O)[C@@H](C)CC)c1 | 84 µg/mL (≈ 177 µM) |  |
|  |  | CC(C)C[C@H](NC(=O)[C@H](CC(C)C)NC(=O)[C@H](CCCNC(=N)N)NC(=O)[C@@H](N)CC(N)=O)C(=O)N[C@@H](CC(C)C)C(=O)N[C@H](C(=O)NCC(=O)O)[C@@H](C)O |  | IC50 [10]: 1300 nM; Activity (Escherichia coli [22]): Active |
| 5.5 µg/mL (≈ 13.1 µM) | > 500 µg/mL | CCCCCCCCCCCCCC(=O)NCc1ccc(C(=O)NCC(=O)O)cc1 | > 50 µg/mL |  |
| 1.2 µg/mL (≈ 2.39 µM) | 180 µg/mL (≈ 358 µM) | CCCCCCCCCCCCCCCC(=O)NCc1ccc(C(=O)N[C@H](C(=O)O)[C@@H](C)CC)cc1 | 50 µg/mL (≈ 99.5 µM) |  |
| 1.9 µg/mL (≈ 4.25 µM) | 650 µg/mL (≈ 1460 µM) | CCCCCCCCCCCC(=O)NCc1ccc(C(=O)N[C@H](C(=O)O)[C@@H](C)CC)cc1 | 400 µg/mL (≈ 896 µM) |  |
| 11.5 µg/mL (≈ 23.5 µM) | 2800 µg/mL (≈ 5720 µM) | CCCCCCCCCCCCCC(=O)NCc1ccc(C(=O)N[C@@H](CCC(N)=O)C(=O)O)cc1 | 520 µg/mL (≈ 1060 µM) |  |
| 3.9 µg/mL (≈ 7.67 µM) | 1200 µg/mL (≈ 2360 µM) | CCCCCCCCCCCCCC(=O)NCc1ccc(C(=O)N[C@@H](Cc2ccccc2)C(=O)O)cc1 | > 200 µg/mL |  |
